Measurements from different studies.
Compare with care: the assays were run in different laboratories.

c1cnc2ccc(Nc3nc(NC4CC4)c4nc[nH]c4n3)cc2c1 — MRT(0-t) (human, plasma; oral, 400 mg/m², patients): 6.8 h
CC(C)CN(C[C@@H](O)[C@H](Cc1ccccc1)NC(=O)O[C@H]1CO[C@H]2OCC[C@H]21)S(=O)(=O)c1ccc(N)cc1 — concentration (BALB/c mouse, plasma; intravenous, 25 mg/kg, 12 h): 31.4 ng/mL
O=S(=O)(c1ccc(-c2ccc3nccc(Nc4ccncn4)c3c2)cc1)N1CCOCC1 — concentration (female BALB/c mouse, plasma; intraperitoneal, 10 mg/kg, 24 h): 0 ng/mL
CC(C)Oc1cccc(-c2cnc(N3CCC(C(N)=O)CC3)s2)c1 — concentration (male Swiss mouse, brain; oral, 30 mg/kg, 4 h, single dose): 83 nM
CC(C)(C)c1ccc(O)c(CN(Cc2cc(C(C)(C)C)ccc2O)C2CCC(NC(N)=O)CC2)c1 (stereo not drawn) — half-life (male C57BL/6 mouse, brain; intraperitoneal, 10 mg/kg, single dose): 7.08 h
CC(C)(O)c1ccccc1-c1ccc2[nH]c(/C=C/c3ccc(C(F)(F)F)cc3)nc2c1 — MRT (male human, plasma; oral, 60 mg, single dose, fasted, healthy volunteers): 91.4 h
O=C(O)C1CCN(c2ncc(-c3ccc4c(c3)OCCCO4)s2)CC1 — concentration (male Swiss mouse, plasma; oral, 30 mg/kg, 1 h, single dose): 7580 ng/mL
CC(C)(Nc1nc(-c2ccccn2)nc2ccccc12)c1ccccn1 — concentration (female BALB/c mouse, plasma; intravenous, 1 mg/kg, 15 min): 963 ng/mL
O=c1nc(N2CCN(CC3CCCCC3)CC2)sc2c([N+](=O)[O-])cc(C(F)(F)F)cc12 — concentration (CD-1 mouse, lung; oral, 100 mg/kg, 15 min): 431 ng/mL
